Data set [1] relates to MDA-MB-231. In words: Antiproliferative activity against human MDA-MB-231 cells after 72 hrs by MTT assay. The data set is classed as functional, cell-based.
Data set [2] concerns MDA-MB-435. As to the kind of experiment: Antiproliferative activity against human MDA-MB-435 cells after 72 hrs by MTT assay. Conditions: MDA-MB-435, 72 h; call rule not given here. It counts as functional, cell-based. On the technique in general: Tetrazolium assays rely on reduction of a dye to a coloured formazan, in cell work by metabolically active cells.
A short description of data set [3]: Antiproliferative activity against mouse B16F10 cells after 72 hrs by MTT assay. The data set is classed as functional, cell-based. The settings on record: B16-F10, 72 h.
The subject of data set [4] is Caco-2. As to the kind of experiment: Antiproliferative activity against human Caco2 cells after 72 hrs by MTT assay. The data set is classed as functional, cell-based.
Data set [5] is described as follows: Antiproliferative activity against human HuH7 cells after 72 hrs by MTT assay. The settings on record: Huh-7, 72 h. The data set is classed as functional, cell-based.
For data set [6], the system named is DU-145. In words: Antiproliferative activity against human DU145 cells after 72 hrs by MTT assay. The data set is classed as functional, cell-based.
Data set [7] in a line: Antimigratory activity in mouse B16F10 cells after 24 hrs by fibronectin-coated boyden chamber assay. The settings on record: b16-f10. It counts as functional, cell-based. Put shortly: (§1)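 Boyden chamber inserts were coated overnight with laminin, fibronectin or vitronectin (human plasma), PBS-washed and blocked 1 h with 0.5% BSA. Cells in DMEM/0.1% BSA were placed in the upper compartment for 24 h with or without compound. Non-migrating cells were wiped off; lower-side cells were methanol-fixed, crystal violet-stained and counted. Run in triplicate. Ki came from Hill fit of dose-log response curves.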

The nature of data set [8]: Antimigratory activity in mouse B16F10 cells after 24 hrs by laminin-coated boyden chamber assay. Conditions: b16-f10. The data set is classed as functional, cell-based. Put shortly:
as §1

Data set [9] in a line: Antimigratory activity in mouse B16F10 cells after 24 hrs by vitronectin-coated boyden chamber assay. The data set is classed as functional, cell-based. Conditions: b16-f10. An outline of the steps:
as §1

A short description of data set [10]: Antiinvasive activity in mouse B16F10 cells after 24 hrs by matrigel assay in presence of HGF. It counts as functional, cell-based. The settings on record: b16-f10. An outline of the steps: (§2)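 Boyden chamber inserts loaded with Matrigel diluted 33-fold in PBS, with HGF in the lower chamber. Cells resuspended in DMEM with 0.1% BSA were plated in the upper compartment and incubated 24 h with or without compound. Cells on the lower membrane surface were methanol-fixed, crystal violet-stained and counted. % Inh was computed against untreated migration. Run in triplicate. EC50/Ki were obtained by Hill fit of dose-log response curves.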

The test system of data set [11] is MDA-MB-435. In words: Antimigratory activity in human MDA-MB-435 cells after 24 hrs by fibronectin-coated boyden chamber assay. It counts as functional, cell-based. Put shortly: as §1
In data set [12] the test system is MDA-MB-435. In words: Antimigratory activity in human MDA-MB-435 cells after 24 hrs by laminin-coated boyden chamber assay. The data set is classed as functional, cell-based. An outline of the steps: as §1
In data set [13] the test system is MDA-MB-435. As to the kind of experiment: Antimigratory activity in human MDA-MB-435 cells after 24 hrs by vitronectin-coated boyden chamber assay. It counts as functional, cell-based. An outline of the steps: as §1
For data set [14], the system named is MDA-MB-435. In words: Antiinvasive activity in human MDA-MB-435 cells after 24 hrs by matrigel assay in presence of HGF. It counts as functional, cell-based. Conditions: read-out: Ki. An outline of the steps: as §2
A short description of data set [15]: Cytotoxicity against mouse B16F10 cells. The settings on record: b16-f10. The data set is classed as cell-based.
In data set [16] the test system is MDA-MB-435. As to the kind of experiment: Cytotoxicity against human MDA-MB-435 cells. It counts as cell-based.
Setting [17] is: Homo sapiens, MDA-MB-231, 72 h, read-out: IC50.
The mark [18] stands for this setting: Homo sapiens, Caco-2, 72 h, read-out: IC50.
Where [19] appears, read: Homo sapiens, DU-145, 72 h, read-out: IC50.

The values below come from ChEMBL document CHEMBL3632559, “α-Halogenated oxaphosphinanes: Synthesis, unexpected reactions and evaluation as inhibitors of cancer cell proliferation” (Eur J Med Chem, 2015).

The IC50 is the midpoint of a concentration-inhibition curve. As usually defined, the Ki is a dissociation constant, usually derived from enzyme kinetics or from competition with a known ligand.

On to `O=[P@@]1(c2ccccc2)O[C@H](COCc2ccccc2)[C@@H](OCc2ccccc2)[C@H](OCc2ccccc2)[C@@H]1I`, for which the half-maximal inhibitory concentration (IC50) in [1] (setting [17]) was found to be 466 nM; in data set [2], 0.55 nM; in [3] it was 7.7 nM; in data set [4] (setting [18]), 20500 nM; in data set [5], 229 nM; in data set [6] (setting [19]), 215 nM. In addition, the inhibition constant Ki in [7] is 16 nM; in data set [8] it was 17 nM; in data set [9] it was 44 nM; in [10], 29 nM; in data set [11], 29 nM; in data set [12], 25 nM. For the same molecule, in data set [13], affinity was put at a Ki of 43 nM. In addition, the EC50 in data set [14] amounted to 28 nM.
As to `O=[P@@]1(c2ccccc2)O[C@H](COCc2ccccc2)[C@@H](OCc2ccccc2)[C@H](OCc2ccccc2)[C@H]1I`, the IC50 in data set [1] (setting [17]) came out at 478 nM; in [2], 0.3 nM; in data set [3], 4 nM; in data set [4] (setting [18]), 28600 nM; in data set [5], 13 nM; in [6] (setting [19]) it was 104 nM. For the same molecule, the inhibition constant Ki is 20 nM in [7]; 16 nM in data set [8]; 35 nM in data set [9]; 37 nM in [10]; 28 nM in data set [11]; 23 nM in [12]. The molecule also displayed a Ki in data set [13] of 101 nM. In addition, the EC50 in data set [14] is 35 nM. Also, the Activity result in data set [15] and in data set [16] was “Toxic” throughout.
On to `O=[P@@]1(c2ccccc2)O[C@H](COCc2ccccc2)[C@@H](OCc2ccccc2)[C@H](OCc2ccccc2)[C@@H]1Br`, for which the IC50 in data set [1] (setting [17]) was 445 nM; in [2], 0.2 nM; in data set [3], 4.6 nM; in data set [4] (setting [18]), 24700 nM; in [5], 11.6 nM; in [6] (setting [19]) it was 102 nM. The Ki in data set [7] came to 46 nM; in [8], 10 nM; in [9] it was 21 nM; in [10], 17 nM; in data set [11] it was 39 nM; in data set [12] it was 34 nM. The molecule further came in with an inhibition constant (Ki) in data set [13] of 46 nM. The EC50 in data set [14] amounted to 13 nM.
Take `O=[P@@]1(c2ccccc2)O[C@H](COCc2ccccc2)[C@@H](OCc2ccccc2)[C@H](OCc2ccccc2)[C@H]1Br`: the concentration for half-maximal inhibition (IC50) in data set [1] (setting [17]) is 432 nM; in data set [2], 0.35 nM; in data set [3], 3.8 nM; in data set [4] (setting [18]), 29500 nM; in data set [5], 15.8 nM; in data set [6] (setting [19]), 86.5 nM. In addition, the Ki turned out to be 30 nM in data set [7]; 20 nM in data set [8]; 50 nM in data set [9]; 32 nM in data set [10]; 28 nM in [11]; 42 nM in [12]. The Ki in data set [13] was 78 nM. In addition, the EC50 in [14] is 30 nM.
On to `O=[P@@]1(c2ccccc2)O[C@H](COCc2ccccc2)[C@@H](OCc2ccccc2)[C@H](OCc2ccccc2)[C@H]1Cl`, for which the half-maximal inhibitory concentration (IC50) in data set [1] (setting [17]) worked out at 359 nM; in data set [2], 1.6 nM; in [3] it was 7.7 nM; in data set [4] (setting [18]) it was 24800 nM; in data set [5] it was 1170 nM; in [6] (setting [19]), 226 nM. The Ki in [7] amounted to 18 nM; in data set [8], 13 nM; in data set [9] it was 380 nM; in data set [10], 37 nM; in data set [11] it was 36 nM; in data set [12] it was 32 nM. The affinity in [13] corresponds to a Ki of 52 nM. For the same molecule, the EC50 in data set [14] turned out to be 35 nM. The Activity result in data set [15] and in data set [16] was “Toxic” throughout.
Take `O=[P@]1(c2ccccc2)C=C(OCc2ccccc2)[C@H](OCc2ccccc2)[C@@H](COCc2ccccc2)O1`: the concentration for half-maximal inhibition (IC50) in [1] (setting [17]) was 286 nM; in data set [2], 0.52 nM; in data set [3], 4.4 nM; in data set [4] (setting [18]) it was 28400 nM; in data set [5] it was 37.5 nM; in [6] (setting [19]) it was 116 nM.
Consider `O=[P@@]1(c2ccccc2)O[C@H](COCc2ccccc2)[C@@H](OCc2ccccc2)[C@H](OCc2ccccc2)[C@H]1F`, for which the IC50 result is “Not Active” in data set [1] (mda-mb-231); 1.45 nM in data set [2]; 1.7 nM in data set [3]; “Not Active” in [4] (caco-2); 12.1 nM in data set [5]; “Not Active” in data set [6] (du-145). In addition, the Ki in [7] was 22 nM; in data set [8], 16 nM; in data set [9], 40 nM; in [10] it was 33 nM; in [11], 28 nM; in data set [12], 34 nM. For the same molecule, in [13], the Ki was determined as 66 nM. Moreover, the EC50 in data set [14] amounted to 31 nM.
Regarding `O=[P@@]1(c2ccccc2)O[C@H](COCc2ccccc2)[C@@H](OCc2ccccc2)[C@H](OCc2ccccc2)[C@@H]1Cl`, the Ki in [7] was 49 nM; in data set [8], 19 nM; in [9], 34 nM; in data set [10] it was 35 nM; in data set [11] it was 28 nM; in data set [12], 23 nM. The molecule further yielded a Ki in data set [13] of 41 nM. For the same molecule, the EC50 in data set [14] is 36 nM.
